We go through 29 compounds from ChEMBL document CHEMBL1129965, “GRID/GOLPE 3D quantitative structure-activity relationship study on a set of benzamides and naphthamides, with affinity for the dopamine D3 receptor subtype” (J Med Chem, 1997).

A word on the Ki: it is the dissociation constant of the complex between target and ligand, obtained from inhibition or displacement. The low end stands for tighter binding, the high end for weaker binding.

The structures appear in SMILES notation.

The first assay deals with D(3) dopamine receptor (Homo sapiens, UniProt P35462). The experiment in a line: Competitive inhibition of [3H]spiperone binding to the human dopamine receptor D3 expressed in CHO cells, expressed as 10log Ki. Type of assay: cell-based. The procedure, abridged: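 Displacement of [3H]spiperone from human dopamine D3 receptors expressed in CHO K1 cells. Four to six test concentrations, each run in triplicate. IC50 from nonlinear regression, converted to Ki (nM) by Cheng–Prusoff, then reported as 10log Ki.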
Chain of D(3) dopamine receptor (P35462 whole entry): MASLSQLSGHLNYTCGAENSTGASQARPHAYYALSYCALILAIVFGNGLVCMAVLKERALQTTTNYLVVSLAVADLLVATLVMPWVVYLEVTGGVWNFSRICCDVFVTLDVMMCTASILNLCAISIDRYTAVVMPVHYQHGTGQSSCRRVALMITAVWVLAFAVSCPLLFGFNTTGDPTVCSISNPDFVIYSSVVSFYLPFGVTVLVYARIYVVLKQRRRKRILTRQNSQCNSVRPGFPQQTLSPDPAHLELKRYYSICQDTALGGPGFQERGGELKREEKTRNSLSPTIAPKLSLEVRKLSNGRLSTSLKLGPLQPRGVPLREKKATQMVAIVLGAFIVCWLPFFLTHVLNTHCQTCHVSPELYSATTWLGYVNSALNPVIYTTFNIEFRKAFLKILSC
`COc1c(C(=O)NCCN2CCN(c3ccc4ccccc4n3)CC2)cc(Br)c2ccccc12` gave a Ki of 251 nM. Still for that read-out and setting: with `CCOc1c(C(=O)NCCN2CCN(c3ccccc3OC)CC2)cc(Br)c2ccccc12` the figure was 79.4 nM; with `COc1c(C(=O)NCCN2CCN(c3ccc(F)cc3F)CC2)cc(Br)c2ccccc12`, 200 nM. For `COc1c(C(=O)NCCN2CCN(c3ccccn3)CC2)cc(Br)c2ccccc12`, the Ki is 79.4 nM. In turn, `COc1c(Cl)cc(Cl)c(O)c1C(=O)NCCN1CCN(c2cccc(Cl)c2Cl)CC1` showed an inhibitory constant (Ki) of 501 nM.

As for `COc1c(C(=O)NCCN2CC=C(c3ccccc3)CC2)cc(Br)c2ccccc12`, the Ki is 20 nM. Same read-out and setting: with `COc1c(C(=O)NCCN2CCC(c3ccccc3)CC2)cc(Br)c2ccccc12` the figure was 79.4 nM.

For `CCc1cc(Cl)c(O)c(C(=O)NCCN2CCN(c3ccccc3)CC2)c1OC`, the Ki was 1580 nM. Same read-out and setting: with `COc1ccc(Br)c(O)c1C(=O)NCCN1CCN(c2ccccc2)CC1` the figure was 398 nM; with `COc1c(C(=O)NCCN2CCN(c3ccc(Cl)cc3Cl)CC2)cc(Br)c2ccccc12`, 100 nM.

The compound `COc1ccc(Br)cc1C(=O)NCCN1CCN(c2ccccc2)CC1` had a Ki of 316 nM.

For `COc1c(C(=O)NCCN2CCN(c3cccc(Cl)c3C)CC2)cc(Br)c2ccccc12`, the Ki was 50.1 nM. Same read-out and setting: with `CCOc1c(C(=O)NCCN2CCN(c3ccccn3)CC2)cc(Br)c2ccccc12` the figure was 79.4 nM; with `CCOc1c(C(=O)NCCN2CCN(c3cccc(C(F)(F)F)c3)CC2)cc(Br)c2ccccc12`, 126 nM; with `COc1c(C(=O)NCCN2CCN(c3ccc(Cl)c(Cl)c3)CC2)cc(Br)c2ccccc12`, 200 nM. Still for that read-out and setting: with `COc1c(C(=O)NCCN2CCN(c3cccc(C)c3)CC2)cc(Br)c2ccccc12` the figure was 316 nM. On the same count and under the same terms, with `COc1c(C(=O)NCCN2CCN(c3ccccc3C)CC2)cc(Br)c2ccccc12` the figure was 63.1 nM; with `COc1c(C(=O)NCCN2CCN(c3ccc(C)cc3)CC2)cc(Br)c2ccccc12`, 251 nM; with `CCOc1c(C(=O)NCCN2CCN(c3ccccc3)CC2)cc(Br)c2ccccc12`, 251 nM.

Take `COc1ccccc1N1CCN(CCNC(=O)c2cc(Br)c3ccccc3c2OC)CC1`: the Ki is 79.4 nM. Same read-out and setting: with `COc1c(C(=O)NCCN2CCN(c3ccccc3Cl)CC2)cc(Br)c2ccccc12` the figure was 39.8 nM. Compound `COc1c(C(=O)NCCN2CCN(c3ccccc3)CC2)cc(Br)c2ccccc12` showed a Ki of 25.1 nM. This Ki lies about 1.6-fold lower than the previous one.

With `COc1c(Cl)cc(Cl)c(O)c1C(=O)NCCN1CCN(c2ccccc2)CC1`, the Ki is 1000 nM. In turn, `COc1c(C(=O)NCCN2CCN(c3cccc(C(F)(F)F)c3)CC2)cc(Br)c2ccccc12` showed a Ki of 251 nM. Same read-out and setting: with `COc1c(C(=O)NCCN2CCN(c3ccccc3)CC2)cc2ccccc2c1Br` the figure was 316 nM; with `COc1c(C(=O)NCCN2CCN(c3ccccc3C#N)CC2)cc(Br)c2ccccc12`, 50.1 nM. As to `COc1c(C(=O)NCCN2CCN(c3ccccc3)CC2)cc(Cl)c2ccccc12`, the Ki is 50.1 nM. This counts as double-digit nanomolar. On the same count and under the same terms, with `COc1c(C(=O)NCCN2CCN(c3cccc(Cl)c3Cl)CC2)cc(Cl)c2ccccc12` the figure was 39.8 nM.

Molecular target in another assay: not listed separately
The experiment in a line: Competitive inhibition of [3H]spiperone binding to the human dopamine receptor D3 expressed in CHO cells, expressed as 10log Ki.
For the compound `COc1c(C(=O)NCCN2CCN(c3cccc(Cl)c3)CC2)cc(Br)c2ccccc12`, the “Log Ki(nM)” value is given as 1.6.
